Assays:
HT-29 = assay: Antiproliferative activity against human HT-29 cells after 72 hrs by sulforhodamine B assay; format: functional, cell-based; conditions: HT-29, 72 h
In short: (§1)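 Cells seeded and exposed in triplicate to graded compound concentrations for 72 h. Suspension cells read by MTT conversion to coloured product; adherent cells read by sulforhodamine B. IC50 (50% growth inhibition versus untreated control) derived by the Logit method.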

K562 = assay: Antiproliferative activity against human K562 cells after 72 hrs by sulforhodamine B assay; format: functional, cell-based; conditions: K562, 72 h; in short: as §1
[1] = biological target: DNA topoisomerase 2-alpha (Homo sapiens, UniProt P11388); assay: Inhibition of topoisomerase-2 alpha in human HT-29 cells assessed as reversal of etoposide-mediated DNA double strand break after 1 hr measured as phosphorylated histone2A level by immunostaining; format: cell-based
Chain of DNA topoisomerase 2-alpha (P11388 whole entry): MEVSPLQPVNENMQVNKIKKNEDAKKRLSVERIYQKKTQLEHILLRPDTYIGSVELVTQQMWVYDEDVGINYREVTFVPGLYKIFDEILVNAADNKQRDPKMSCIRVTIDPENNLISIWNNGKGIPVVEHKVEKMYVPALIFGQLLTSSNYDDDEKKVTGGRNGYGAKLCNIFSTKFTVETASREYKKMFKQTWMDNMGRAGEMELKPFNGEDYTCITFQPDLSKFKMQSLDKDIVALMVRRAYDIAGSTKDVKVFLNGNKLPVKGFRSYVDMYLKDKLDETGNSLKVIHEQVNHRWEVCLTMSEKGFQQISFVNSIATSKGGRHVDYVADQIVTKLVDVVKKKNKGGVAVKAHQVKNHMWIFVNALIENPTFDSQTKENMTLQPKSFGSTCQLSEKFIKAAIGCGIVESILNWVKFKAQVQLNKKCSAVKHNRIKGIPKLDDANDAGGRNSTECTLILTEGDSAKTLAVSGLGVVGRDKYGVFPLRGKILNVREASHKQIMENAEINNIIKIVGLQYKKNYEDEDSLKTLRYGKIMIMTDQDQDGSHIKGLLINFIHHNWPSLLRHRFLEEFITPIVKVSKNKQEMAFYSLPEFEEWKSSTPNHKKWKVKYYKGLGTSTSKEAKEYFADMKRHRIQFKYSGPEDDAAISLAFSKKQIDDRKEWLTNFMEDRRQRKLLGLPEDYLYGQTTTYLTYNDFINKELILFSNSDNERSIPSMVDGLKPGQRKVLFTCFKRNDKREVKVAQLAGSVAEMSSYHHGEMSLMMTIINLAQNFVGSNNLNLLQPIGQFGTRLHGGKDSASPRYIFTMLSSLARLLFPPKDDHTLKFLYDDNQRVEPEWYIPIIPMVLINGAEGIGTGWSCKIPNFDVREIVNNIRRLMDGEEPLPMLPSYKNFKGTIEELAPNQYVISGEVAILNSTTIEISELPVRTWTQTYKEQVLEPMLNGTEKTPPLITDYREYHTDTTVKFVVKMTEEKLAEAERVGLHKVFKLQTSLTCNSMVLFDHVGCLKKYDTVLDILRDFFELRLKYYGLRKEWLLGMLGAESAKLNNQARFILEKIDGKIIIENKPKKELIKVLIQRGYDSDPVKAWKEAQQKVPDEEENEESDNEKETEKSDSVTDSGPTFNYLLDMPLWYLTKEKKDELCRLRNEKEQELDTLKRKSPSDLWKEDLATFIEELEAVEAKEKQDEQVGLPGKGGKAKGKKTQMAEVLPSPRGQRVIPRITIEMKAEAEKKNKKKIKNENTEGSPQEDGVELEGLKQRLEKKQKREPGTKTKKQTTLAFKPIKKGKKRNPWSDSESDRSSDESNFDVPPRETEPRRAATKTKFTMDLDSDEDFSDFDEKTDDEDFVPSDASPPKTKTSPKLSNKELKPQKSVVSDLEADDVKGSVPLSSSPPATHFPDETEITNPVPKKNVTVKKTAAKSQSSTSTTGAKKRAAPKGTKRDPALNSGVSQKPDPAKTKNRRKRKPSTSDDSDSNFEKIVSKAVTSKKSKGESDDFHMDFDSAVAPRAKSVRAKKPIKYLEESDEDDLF

IC50 (HT-29): 20 nM
IC50 (K562): 60 nM
inhibition [1]: Dose-dependent effect
Structure (SMILES): CN(C)C(=S)N/N=C/c1ccc2ccccc2n1

— ChEMBL document CHEMBL1157101, “A series of alpha-heterocyclic carboxaldehyde thiosemicarbazones inhibit topoisomerase IIalpha catalytic activity” (J Med Chem, 2010)
